The source made the active and inactive calls. The calls are words filed in the database; no cut-off is given here.
What was measured:
Homo sapiens [1] = species on record: Homo sapiens; assay: Inactivation of human alkyltransferase in absence of DNA
Outline: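 Purified recombinant human alkyltransferase was incubated with a range of inhibitor concentrations for 30 min at 37°C. The reaction buffer was 50 mM Tris-HCl pH 7.6, 0.1 mM EDTA and 5.0 mM dithiothreitol, with 50 μg hemocyanin and no DNA. ED50 was read from plots of % remaining activity against inhibitor concentration. Values are means of 3–5 repeats or of two experiments.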

Homo sapiens [2] = species on record: Homo sapiens; assay: (§1) Inactivation of human alkyltransferase in presence of DNA
Outline: (§2)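 Purified recombinant human alkyltransferase was incubated with a range of inhibitor concentrations plus 10 μg calf thymus DNA for 30 min at 37°C. The buffer was 50 mM Tris-HCl pH 7.6, 0.1 mM EDTA and 5.0 mM DTT. ED50 came from graphs of % remaining activity against inhibitor concentration. Values are means of 3–5 repeats or of two experiments.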

[3] = as §1; outline: as §2
HT-29 = assay: Induction of sensitization to BCNU-induced killing in human HT29 cells; type: functional, cell-based
Outline: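 HT29 cells in RPMI with 10% FBS were given inhibitor for 2 h before 40 μM BCNU for 2 h. Alternatively, cells grown 48 h in folate-free RPMI got inhibitor for 8 h before 20 μM BCNU for 2 h. Inhibitor-containing medium followed for 16–18 h. Cells were replated at 250–1000 per flask and grown 8 days. Survival was scored as crystal violet-stained colonies.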

A549 = assay: Induction of sensitization to BCNU-induced killing in human A549 cells; type: functional, cell-based
Outline: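 A549 cells were grown 48 h in folate-free RPMI with 10% FBS and plated at 10⁶ per flask. After 24 h they were given inhibitor at various concentrations for 8 h, then 20 μM BCNU for 2 h. Medium was replaced with inhibitor-containing medium for 16–18 h. Cells were replated at 250–1000 per flask and grown 8 days. Crystal violet-stained colonies were counted.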

KB = assay: Induction of sensitization to BCNU-induced killing in human KB cells; type: functional, cell-based
Outline: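 KB cells were grown 48 h in folate-free RPMI with 10% FBS and plated at 10⁶ per flask. After 24 h they were exposed to inhibitor at different concentrations for 8 h, then 40 μM BCNU for 2 h. Medium with inhibitor but no BCNU was given for 16–18 h. Cells were replated at 250–1000 per flask for 8 days of colony formation. Colonies were stained with crystal violet and counted.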

[4] = test system: T1, Methylated-DNA--protein-cysteine methyltransferase (Homo sapiens), P16455 [P140K]; assay: Inactivation of human alkyltransferase P140K mutant
T1 sequence (whole entry): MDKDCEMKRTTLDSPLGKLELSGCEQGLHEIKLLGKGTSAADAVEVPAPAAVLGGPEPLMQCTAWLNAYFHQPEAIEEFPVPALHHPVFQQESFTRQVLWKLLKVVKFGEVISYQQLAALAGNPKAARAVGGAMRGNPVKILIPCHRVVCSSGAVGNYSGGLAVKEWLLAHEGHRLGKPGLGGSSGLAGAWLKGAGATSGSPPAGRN

SMILES | ED50 (Homo sapiens [1]) [µM] | ED50 (Homo sapiens [2]) [µM] | EC50 [3] [µM] | Activity (HT-29) | Activity (A549) | Activity (KB) | ED50 [4] [µM]
Nc1nc(OCc2ccc(COC(=O)CC[C@H](NC(=O)c3ccc(NCc4cnc5nc(N)[nH]c(=O)c5n4)cc3)C(=O)O)cc2)c2nc[nH]c2n1 | 0.7 | 0.24 | – | – | – | – | –
Nc1nc(OCc2ccccc2)c2ncn([C@H]3C[C@H](O)[C@@H](COC(=O)CC[C@H](NC(=O)c4ccc(NCc5cnc6nc(N)[nH]c(=O)c6n5)cc4)C(=O)O)O3)c2n1 | 0.64 | – | 3.06 | Active | Active | Active | –
Nc1nc(OCc2ccc(CO)cc2)c2nc[nH]c2n1 | 0.4 | 0.1 | – | Active | – | – | –
Nc1nc(OCc2ccccc2)c2ncn([C@H]3C[C@H](O)[C@@H](CO)O3)c2n1 | 2 | 40 | – | – | – | – | –
Nc1nc(OCc2ccccc2)c2nc[nH]c2n1 | 0.3 | 0.1 | – | – | – | – | –
Nc1nc(OCc2ccccc2)c2ncn([C@H]3C[C@H](OC(=O)CC[C@H](NC(=O)c4ccc(NCc5cnc6nc(N)[nH]c(=O)c6n5)cc4)C(=O)O)[C@@H](CO)O3)c2n1 | 0.016 | 0.68 | – | Active | Active | Active | 100
